# Results published in publication PMC10981011 (Synthetic and Systems Biotechnology, 2024).
# Experiments:
# [1] = system: Mak1 (microbiome-derived acarbose kinase 1); assay: In vitro reaction of Mak1; type: in vitro ADME, human microbiome; conditions: 10 μM Mak1, 0.5 mM substrate, 2 mM ATP, 30 °C, 2 h
# Outline: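 Mak1 expressed in E. coli Origami B (DE3) (1 mM IPTG, 16 °C, 18 h) and purified on Ni-NTA. Reactions used 100 mM Tris-HCl pH 7.0, 10 mM MgCl₂, 2 mM ATP, 10 μM Mak1 and 0.5 mM test compound. They ran at 30 °C for 2 h and were stopped with 2 volumes methanol. Control used heat-inactivated Mak1 (95 °C, 30 min). Phosphorylated product detected by LC-MS on an SB-Aq column.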
# [2] = system: Apg (acarbose-preferred glucosidase); assay: In vitro reaction of Apg; type: in vitro ADME, Klebsiella grimontii TD1; conditions: 10 μM Apg, 1 mM substrate, 37 °C, 2 h
smiles,measurement,setting,value
C[C@H]1O[C@H](O[C@H]2[C@H](O)[C@@H](O)[C@@H](O[C@H]3[C@H](O)[C@@H](O)C(O)O[C@@H]3CO)O[C@@H]2CO)[C@H](O)[C@@H](O)[C@@H]1N[C@H]1C=C(CO)[C@@H](O)[C@H](O)[C@H]1O (some centres unmarked) [Acarbose],Phosphorylation by Mak1 (detection of phosphorylated product),[1],catalyzed the conversion of acarbose to O-7-phosphoryl-acarbose
same,Hydrolysis by Apg,[2],completely converted
